These results are taken from ChEMBL document CHEMBL5678805, “Intermittent administration of MEK inhibitor GDC-0973 plus PI3K inhibitor GDC-0941 triggers robust apoptosis and tumor growth inhibition” (Cancer Res, 2012).

Activity calls are given as the source filed them. The rule behind the calls is not given here.

For test [1], the system named is NCI-H2122. The experiment in a line: Antitumor activity against human NCI-H2122 cells xenografted in mouse assessed as tumor growth inhibition at 5 mg/kg, po administered once a day for 21 days. The note with it: NCI-H2122, 504 h, read-out: TGI, time 21 day. Format: functional. The procedure, abridged: (§1)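 Mice bearing NCI-H2122 xenografts were given MEK inhibitor, PI3K inhibitor, or both, orally once daily for 21 consecutive days at the doses labeled. Caliper tumor volumes were calculated as (L×W×W)/2. %TGI was derived from the AUC of the fitted growth curve per day relative to vehicle.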
In general terms: Xenograft models place foreign cells or tissue in a host animal.

A further test deals with Hs 294T. The experiment in a line: Antiproliferative activity against human Hs294T cells assessed reduction in cell viability incubated for 4 days in presence of 4-(2-(1H-indazol-4-yl)-6-((4-(methylsulfonyl)piperazin-1-yl)methyl)thieno[3,2-d]pyrimidin-4-yl)morpholine by celltiter-glo assay. The note with it: time 4 day. Format: functional. The procedure, abridged:
(§2)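 4-day CellTiter-Glo viability read-out on melanoma lines, cells exposed to increasing concentrations of each inhibitor alone and in combination.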
For orientation: In ATP-based viability assays light output follows the ATP content of the culture.

Test [2] deals with Serine/threonine-protein kinase Sgk1 (Homo sapiens, UniProt O00141). The experiment in a line: Inhibition of SGK (unknown origin).
Chain of Serine/threonine-protein kinase Sgk1 (O00141 whole entry): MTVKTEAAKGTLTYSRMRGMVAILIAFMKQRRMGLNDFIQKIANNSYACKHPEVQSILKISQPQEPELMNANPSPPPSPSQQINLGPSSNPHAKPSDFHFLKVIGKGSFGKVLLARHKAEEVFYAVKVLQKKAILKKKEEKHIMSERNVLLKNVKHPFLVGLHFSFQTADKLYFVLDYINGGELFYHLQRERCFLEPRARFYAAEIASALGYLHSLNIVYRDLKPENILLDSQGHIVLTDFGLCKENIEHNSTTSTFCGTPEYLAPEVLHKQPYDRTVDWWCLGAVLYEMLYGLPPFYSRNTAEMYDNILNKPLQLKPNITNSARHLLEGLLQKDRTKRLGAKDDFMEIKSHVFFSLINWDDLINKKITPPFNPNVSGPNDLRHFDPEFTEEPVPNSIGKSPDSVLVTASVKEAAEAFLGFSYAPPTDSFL
A further test deals with MIA PaCa-2. The experiment in a line: Antitumor activity against human MIA PaCa-2 cells harboring KRAS G12C/NOTCH1 L2458V mutant xenografted in mouse assessed as tumor growth inhibition at 10 mg/kg, po. The class given is functional. The note with it: read-out: TGI. The procedure, abridged:
(§3)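 Single-agent dose ranging in human tumor xenograft mice at 2.5, 5 or 10 mg/kg oral. Tumor volume was measured by caliper as (L×W×W)/2. %TGI = 100×[1 − AUC(treatment/d)/AUC(vehicle/d)] from the fitted growth curve per dose group, relative to vehicle.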

In test [3] the test system is NCI-H2122. The test can be described thus: Antitumor activity against human NCI-H2122 cells harboring KRAS […]/LKB1 P281/TP53Q61L/C176Fl/CDKN2A mutant xenografted in mouse assessed as tumor growth inhibition at 5 mg/kg, po. The class given is functional. As to conditions: read-out: TGI. The procedure, abridged:
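NCI-H2122 (KRAS G12C) NSCLC xenografts in mice were dosed orally once daily for 21 consecutive days. Tumor volume was measured with calipers as (L×W×W)/2, and body weight was tracked. %TGI was derived from the area under the fitted growth curve per day versus vehicle. Group means with SEM were reported.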

The nature of test [4]: Antitumor activity against human A2058-X1 cells harboring BRAF V600E/PTEN L112Q/V175/TP53 V274F mutant xenografted in mouse assessed as tumor growth inhibition at 5 mg/kg, po. Format: functional. As to conditions: A2058-X1, read-out: TGI. The gist of the method: as §3
The test system of test [5] is Calu-6. The experiment in a line: Antitumor activity against human Calu-6 cells harboring KRAS Q61K and TP53 R196 mutant xenografted in mouse assessed as tumor growth inhibition at 5 mg/kg, po. The note with it: read-out: TGI. Format: functional. The procedure, abridged:
as §3

Test [6] concerns the target Dual specificity mitogen-activated protein kinase kinase 7 (Homo sapiens, UniProt O14733). The test can be described thus: Inhibition of MKK7beta (unknown origin).
Test [7] has as its target Testis-specific serine/threonine-protein kinase 1 (Homo sapiens, UniProt Q9BXA7). The test can be described thus: Inhibition of TSSK1 (unknown origin).
Test [8] deals with Calu-6. The test can be described thus: Antitumor activity against human Calu-6 cells harboring KRAS Q61K and TP53 R196 mutant xenografted in mouse assessed as tumor growth inhibition at 10 mg/kg, po. As to conditions: read-out: TGI. Format: functional. The gist of the method: as §3
Another test concerns RPMI-7951. The test can be described thus: Antiproliferative activity against human RPMI-7951 cells assessed reduction in cell viability incubated for 4 days in presence of 4-(2-(1H-indazol-4-yl)-6-((4-(methylsulfonyl)piperazin-1-yl)methyl)thieno[3,2-d]pyrimidin-4-yl)morpholine by celltiter-glo assay. The class given is functional. As to conditions: time 4 day. The gist of the method:
as §2

Test [9] relates to A2058. The test can be described thus: Antitumor activity against human A2058 cells xenografted in mouse assessed as tumor growth inhibition at 20 mg/kg, po administered every third day for 21 days in presence of 4-(2-(1H-indazol-4-yl)-6-((4-(methylsulfonyl)piperazin-1-yl)methyl)thieno[3,2-d]pyrimidin-4-yl)morpholine. The class given is functional. As to conditions: A2058, 504 h, time 21 day, read-out: TGI. The gist of the method: (§4)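 Human tumor xenografts in mice. Drugs given orally, as single agents or combined with the PI3K inhibitor. Schedules were daily (QD) or every third day (Q3D) over 21 days. Tumor volume was measured by caliper as (L×W×W)/2. %TGI = 100×[1 − AUC(treatment/d)/AUC(vehicle/d)] from fitted growth curves, with group means. Tumor lysates were immunoblotted for pS6.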

The test system of the next test is NCI-H520. The test can be described thus: Antitumor activity against human NCI-H520 cells harboring TP53 W146 and CDKN2A G G45 mutant xenografted in mouse assessed as tumor growth inhibition at 5 mg/kg, po. The class given is functional. As to conditions: read-out: TGI. The gist of the method: (§5)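 Human tumor xenografts in mice were dosed orally at the indicated mg/kg. Tumor volume was measured with calipers as (L×W×W)/2. %TGI = 100 × [1 − (AUC treatment/d)/(AUC vehicle/d)], using the area under the fitted tumor-growth curve per day for each dose group relative to vehicle.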

Test [10] is described as follows: Inhibition of PKA (unknown origin). More on the design: species or system Homo sapiens.
In test [11] the test system is A2058. The experiment in a line: Antitumor activity against human A2058 cells harboring BRAF V600E/PTEN deletion mutant xenografted in mouse assessed as decrease in cyclin D1 level at 15 mg/kg, po administered every third day for 21 days and measured after 8 hrs post dose in presence of 4-(2-(1H-indazol-4-yl)-6-((4-(methylsulfonyl)piperazin-1-yl)methyl)thieno[3,2-d]pyrimidin-4-yl)morpholine by Western blot analysis. Format: functional, organism-based. The note with it: time 512.0 hrs.

Test [12] relates to NCI-H2122. The experiment in a line: Antitumor activity against human NCI-H2122 cells xenografted in mouse assessed as tumor growth inhibition at 5 mg/kg, po administered once a day for 21 days in presence of 4-(2-(1H-indazol-4-yl)-6-((4-(methylsulfonyl)piperazin-1-yl)methyl)thieno[3,2-d]pyrimidin-4-yl)morpholine. As to conditions: NCI-H2122, 504 h, time 21 day, read-out: TGI. Format: functional. The gist of the method:
as §1

A short description of test [13]: Antitumor activity against human A375.X1 cells xenografted in mouse assessed as tumor growth inhibition at 15 mg/kg, po administered every third day for 21 days. The class given is functional. As to conditions: A375.X1, 504 h, time 21 day, read-out: TGI. The gist of the method:
as §4

For test [14], the system named is A2058. The experiment in a line: Antitumor activity against human A2058 cells harboring BRAF V600E/PTEN deletion mutant xenografted in mouse assessed as increase in Bims level at 15 mg/kg, po administered every third day for 21 days and measured after 8 hrs post dose by Western blot analysis. The class given is functional, organism-based. As to conditions: time 512.0 hrs.

A further test relates to MX1. The test can be described thus: Antitumor activity against human MX1 cells harboring PTEN null mutation xenografted in mouse assessed as tumor growth inhibition at 5 mg/kg, po. As to conditions: read-out: TGI. The class given is functional. The gist of the method:
as §5

Test [15] concerns the target Proto-oncogene tyrosine-protein kinase Src (Homo sapiens, UniProt P12931). The test can be described thus: Inhibition of SRC (unknown origin).
The subject of another test is 888-mel. The experiment in a line: Antiproliferative activity against human 888-mel cells assessed reduction in cell viability incubated for 4 days in presence of 4-(2-(1H-indazol-4-yl)-6-((4-(methylsulfonyl)piperazin-1-yl)methyl)thieno[3,2-d]pyrimidin-4-yl)morpholine by celltiter-glo assay. The note with it: time 4 day. Format: functional. The procedure, abridged: as §2

Test [16] in a line: Antitumor activity against human A375.X1 cells harboring BRAF V600E/CDKN2A E61 mutant xenografted in mouse assessed as tumor growth inhibition at 10 mg/kg, po. Format: functional. The note with it: A375.X1, read-out: TGI. The gist of the method: as §3
Test [17] deals with Protein kinase C gamma type (Homo sapiens, UniProt P05129). The test can be described thus: Inhibition of PKCg (unknown origin).

Chain of Proto-oncogene tyrosine-protein kinase Src (P12931 2-536 limits assumed): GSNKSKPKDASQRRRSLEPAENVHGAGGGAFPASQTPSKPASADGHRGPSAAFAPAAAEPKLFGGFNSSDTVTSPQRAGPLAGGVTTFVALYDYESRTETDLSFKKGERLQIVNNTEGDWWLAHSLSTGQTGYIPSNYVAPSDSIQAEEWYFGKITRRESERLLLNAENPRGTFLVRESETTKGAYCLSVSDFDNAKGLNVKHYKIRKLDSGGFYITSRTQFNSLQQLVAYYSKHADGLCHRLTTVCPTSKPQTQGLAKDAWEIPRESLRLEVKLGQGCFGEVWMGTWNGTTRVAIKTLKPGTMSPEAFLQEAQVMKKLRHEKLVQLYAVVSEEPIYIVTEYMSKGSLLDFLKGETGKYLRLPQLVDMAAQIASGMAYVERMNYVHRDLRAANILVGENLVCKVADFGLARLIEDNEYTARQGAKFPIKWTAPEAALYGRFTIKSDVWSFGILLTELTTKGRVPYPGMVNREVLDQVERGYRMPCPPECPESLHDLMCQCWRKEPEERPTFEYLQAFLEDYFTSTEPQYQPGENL
Chain of Testis-specific serine/threonine-protein kinase 1 (Q9BXA7 whole entry): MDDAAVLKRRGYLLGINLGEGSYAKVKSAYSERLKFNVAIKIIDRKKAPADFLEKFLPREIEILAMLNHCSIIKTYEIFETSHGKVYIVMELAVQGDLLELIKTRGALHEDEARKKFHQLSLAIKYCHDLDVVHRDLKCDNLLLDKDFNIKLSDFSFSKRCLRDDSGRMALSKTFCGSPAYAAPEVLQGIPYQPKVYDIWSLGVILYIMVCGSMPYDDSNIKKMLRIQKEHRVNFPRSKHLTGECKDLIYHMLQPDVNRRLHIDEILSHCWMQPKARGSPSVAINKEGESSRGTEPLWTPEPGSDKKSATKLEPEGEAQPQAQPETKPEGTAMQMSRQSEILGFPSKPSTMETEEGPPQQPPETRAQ
Chain of Dual specificity mitogen-activated protein kinase kinase 7 (O14733 whole entry): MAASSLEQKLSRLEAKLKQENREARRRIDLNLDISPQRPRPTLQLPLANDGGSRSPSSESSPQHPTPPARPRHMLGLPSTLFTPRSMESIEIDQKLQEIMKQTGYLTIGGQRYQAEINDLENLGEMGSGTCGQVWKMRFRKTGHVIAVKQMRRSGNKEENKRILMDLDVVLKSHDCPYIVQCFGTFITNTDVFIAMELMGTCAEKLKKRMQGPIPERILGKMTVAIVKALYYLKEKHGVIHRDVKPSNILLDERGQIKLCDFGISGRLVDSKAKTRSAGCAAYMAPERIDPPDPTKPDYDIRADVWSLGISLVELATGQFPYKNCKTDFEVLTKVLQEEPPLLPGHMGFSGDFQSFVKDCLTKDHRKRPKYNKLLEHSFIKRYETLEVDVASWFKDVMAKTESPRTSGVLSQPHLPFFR

Turning to `O=C(c1ccc(F)c(F)c1Nc1ccc(I)cc1F)N1CC(O)([C@@H]2CCCCN2)C1` [COBIMETINIB], the inhibition in vivo at 5 mg/kg with NCI-H2122 [1] was found to be 49%; in the test with NCI-H2122 [3], 49%; in test [4] it was 45%; in the test on Calu-6 [5], 80%; with NCI-H520, 26%; in the test with NCI-H2122 [12] it was 75%. In addition, in the test with MX1, the inhibition in vivo at 5 mg/kg is 26%. Further, the Activity in the test with Hs 294T, in the test on RPMI-7951 and with 888-mel was 60% in each case. In addition, the IC50 in [2], in [6], in test [7], in test [10], in [15] and in [17] was above 10 µM each time. In addition, the figures for the inhibition in vivo at 10 mg/kg (in the test on MIA PaCa-2; with Calu-6 [8]; in test [16]) were 12%, 44% and 104%, respectively. The inhibition in vivo at 20 mg/kg with A2058 [9] was 83%. Moreover, the outcome with A2058 [11] and in the test on A2058 [14] was Active. Besides, in [13], the inhibition in vivo at 15 mg/kg was determined as 75%.
